Published values pooled from the literature.
Protocols differ between the studies behind these lines.
TEC: Tyrosine-protein kinase Tec (TEC, Homo sapiens, UniProt P42680)
TEC phosphorylated: Tyrosine-protein kinase Tec, phosphorylated (TEC, Homo sapiens, UniProt P42680)

SMILES | target | observed | action | technique | concentration | quantity | result
CN([C@@H]1CCc2c(CC(=O)O)c3ccccc3n2C1)S(=O)(=O)c1ccc(F)cc1 | TEC | cell-free assay |  | competition with immobilised ligand | 1 µM | remaining binding | 100%
N#CCCc1ccc2c(c1)-c1[nH]c3ccc([N+](=O)[O-])cc3c1CC(=O)N2 | TEC | cell-free assay |  |  | 0.5 µM | remaining signal | 120%
Cc1ccc(C(=O)Nc2ccc(CN3CCN(C)CC3)c(C(F)(F)F)c2)cc1C#Cc1cnc2cccnn12 | TEC | enzyme activity |  |  | 23.5 nM | remaining activity | 84%
CN(C)C(=O)Cn1cc(-c2nc(C3(c4ccc(-c5cnc(N)nc5)cc4)CC3)no2)cn1 | TEC | binding |  | competition with immobilised ligand | 1 µM | remaining binding | 93%
CCCOc1ccc(OC)c(F)c1C(=O)c1ccc(C(=O)N[C@@H]2CNC[C@H]2NC(=O)c2ccc3[nH]ncc3c2)cc1 | TEC phosphorylated | enzyme activity | inhibitor |  | 10 µM | remaining activity | 50%
CCOc1cc(-c2nncn2C)ccc1Nc1ncc2cc(C)nc(NCC(C)(C)C)c2n1 | TEC | cell-free assay |  | TR-FRET | 1 µM | inhibition | ≤ 15%
O=C(Nc1cnn(-c2csc(C(=O)NC3COC3)c2)c1)Nc1c(F)cccc1Cl | TEC | enzyme activity | inhibitor |  | 5 µM | remaining activity | 97.7%
CCN(CC)c1ccc(C2=NNC(=O)CC2C)cc1[N+](=O)[O-] (centres unmarked) | TEC phosphorylated | enzyme activity | inhibitor |  | 10 µM | remaining activity | 64%
Cc1ccc(NC(=O)c2ccc(C)c(C(F)(F)F)c2)cc1C#Cc1nn(C2CCC(O)CC2)c2ncnc(N)c12 (centres unmarked) | TEC phosphorylated | enzyme activity | inhibitor |  | 10 µM | remaining activity | 24%
Cc1sc(C(=O)NC2COC2)cc1-n1cc(NC(=O)Nc2c(F)cccc2Cl)cn1 | TEC | enzyme activity | inhibitor |  | 10 µM | remaining activity | 91.1%
CC(=O)N1CCC(c2ccc(C(=O)NC3=NCCN3)cc2C(F)(F)F)CC1 | TEC | binding |  | competition with immobilised ligand | 1 µM | remaining binding | 100%
CC(C)[C@H](NC(=O)c1cc(-c2cnn3cc(-c4ccc(OCCN5CCCCC5)cc4)cnc23)cs1)C(F)(F)F | TEC | enzyme activity | inhibitor | radiometric | 15 nM | inhibition | 0%
CNC(=O)c1cc(Oc2ccc(NC(=O)Nc3ccc(Cl)c(C(F)(F)F)c3)cc2)ccn1 | TEC | cell-free assay |  |  | 0.5 µM | remaining signal | 101%
CCCOc1ccc([C@@H]2[C@@H](C(=O)O)[C@H](c3ccc4c(c3)OCO4)CN2CC(=O)Nc2c(CC)cccc2CC)cc1 | TEC | binding |  | competition with immobilised ligand | 1 µM | remaining binding | 96%
Oc1cccc(-c2nc(N3CCOCC3)c3oc4ncccc4c3n2)c1 | TEC | cell-free assay |  |  | 0.5 µM | remaining signal | 113%
CC(C)(O)[C@H]1CC[C@H](Nc2ccc3ncc(-c4cccc(C(F)(F)F)c4)n3n2)CC1 | TEC | enzyme activity | inhibitor |  | 1 µM | remaining activity | 104%
NS(=O)(=O)c1cc(NC(=O)C2(c3ccccc3Cl)CC2)ccc1Oc1cccc(Cl)c1 | TEC | binding |  | competition with immobilised ligand | 1 µM | remaining binding | 81%
CCCS(=O)(=O)Nc1ccc(F)c(C(=O)c2c[nH]c3ncc(-c4ccc(Cl)cc4)cc23)c1F | TEC | enzyme activity | inhibitor |  | 1 µM | inhibition | < 10%
C[C@@H]1CN(c2cc(-c3nn(C)c4ccc(OC5(C)CC5)cc34)ncn2)C[C@H](C)O1 | TEC | cell-free assay |  | competition with immobilised ligand | 1 µM | remaining binding | 100%
CC(C)(C)c1nc2c(s1)c1nc(N)ncc1c1ccc(NS(=O)(=O)c3c(F)cccc3F)c(F)c12 | TEC | enzyme activity | inhibitor | radiometric | 1 µM | remaining activity | 87%
